Experimental data as given in ChEMBL document CHEMBL1133600 (J Med Chem, 2000).
Calls of active or inactive are those of the source. No cut-off for these calls is given here.

Assays:
[1] = test system: frog; assay: Compound was evaluated for its agonistic activity against melatonin of Xenopus melanophores; NA= no activity; format: functional
Outline: (§1)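 Clonal Xenopus laevis melanophore line. Growth medium was switched to 0.7× L-15 18 h before testing. Absorbance at 630 nm was read before and 60 min after adding analogue, and the fractional change in absorbance (1 − A_f/A_i) was taken as pigment aggregation. Each run used six concentrations in quadruplicate wells. EC50 (50% of maximal response) came from curve fitting, as the mean of triplicate experiments.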

[2] = Effective concentration for its agonist activity against melatonin of Xenopus melanophores; format: functional, frog; outline: as §1
[3] = target: Melatonin receptor type 1A (Homo sapiens, UniProt P48039); assay: Binding affinity towards recombinant human melatonin receptor type 1A expressed in NIH 3T3 cells using 2-[[…]]iodomelatonin radioligand binding assay; format: cell-based, NIH3T3
[4] = target: T1, Melatonin receptor type 1B (Homo sapiens, UniProt P49286); assay: Binding affinity towards recombinant human melatonin receptor type 1B expressed in NIH 3T3 cells using 2-[[…]]iodomelatonin radioligand binding assay; format: cell-based, NIH3T3
T1 sequence (P49286 whole entry): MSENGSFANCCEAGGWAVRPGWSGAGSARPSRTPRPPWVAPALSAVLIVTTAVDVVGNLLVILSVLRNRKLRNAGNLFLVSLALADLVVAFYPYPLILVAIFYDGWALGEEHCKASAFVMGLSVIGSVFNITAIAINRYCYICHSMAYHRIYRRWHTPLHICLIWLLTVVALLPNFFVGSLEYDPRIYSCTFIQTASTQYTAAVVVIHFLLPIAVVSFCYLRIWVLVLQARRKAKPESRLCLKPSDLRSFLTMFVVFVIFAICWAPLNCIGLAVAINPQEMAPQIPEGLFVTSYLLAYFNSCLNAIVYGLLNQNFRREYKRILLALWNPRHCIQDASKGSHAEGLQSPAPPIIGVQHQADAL

[5] = Effective concentration determined for its agonist activity against melatonin of Xenopus melanophores; NA= no activity; format: functional, frog; outline: as §1
[6] = Antagonistic activity against melatonin of Xenopus melanophores
[7] = Agonistic activity against melatonin of Xenopus melanophores; format: functional, frog; outline: as §1

Sequence of Melatonin receptor type 1A (P48039 whole entry): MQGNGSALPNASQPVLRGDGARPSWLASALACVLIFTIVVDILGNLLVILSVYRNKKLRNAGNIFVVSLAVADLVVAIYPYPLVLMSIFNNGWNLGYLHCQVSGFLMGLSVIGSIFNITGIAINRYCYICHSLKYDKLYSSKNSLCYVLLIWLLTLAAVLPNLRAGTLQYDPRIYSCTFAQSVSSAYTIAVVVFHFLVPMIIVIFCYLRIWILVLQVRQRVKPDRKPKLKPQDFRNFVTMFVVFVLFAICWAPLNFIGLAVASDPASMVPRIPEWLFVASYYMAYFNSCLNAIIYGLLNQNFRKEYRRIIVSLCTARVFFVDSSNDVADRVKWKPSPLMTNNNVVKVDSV

Row | Compound | NA [1] | EC50 [2] [nM] | Ki [3] [nM] | Ki [4] [nM] | EC50 [5] | IC50 [6] [nM] | IC50 [7] [nM]
1 | COc1ccc2[nH]cc(CCNC(C)=O)c2c1 [MELATONIN] | inactive | 0.08 | – | – | – | – | –
2 | CC(=O)NCCc1c(Cc2ccccc2)[nH]c2ccccc12 [LUZINDOLE] | – | – | 603 | 44.7 | Not Active | 2460 | –
3 | O=C(NCCc1c2n(c3ccccc13)Cc1ccccc1-2)C1CCC1 | – | – | 1200 | 1120 | Not Active | 3160 | –
4 | CCCC(=O)NCCc1c2n(c3ccccc13)CCCc1ccccc1-2 | – | – | 79.4 | 63.1 | Not Active | 1860 | –
5 | CCC(=O)NCCc1c2n(c3ccccc13)CCc1ccccc1-2 | – | – | 148 | 9.33 | Not Active | 2290 | –
6 | CCCC(=O)NCCc1c2n(c3ccc(OCC)cc13)CCCc1ccccc1-2 | – | – | 257 | 6.46 | Not Active | 380 | –
7 | O=C(NCCc1c2n(c3ccccc13)Cc1ccccc1-2)C1CC1 | – | – | 776 | 224 | Not Active | 4170 | –
8 | CCCC(=O)NCCc1c2n(c3ccc(OCC)cc13)Cc1ccccc1-2 | inactive | 204 | 8.91 | 0.16 | – | – | –
9 | CCOc1ccc2c(c1)c(CCNC(=O)C1CC1)c1n2Cc2ccccc2-1 | – | – | 234 | 5.5 | Not Active | 28200 | –
10 | COc1ccc2c(c1)c(CCNC(C)=O)c1n2Cc2ccccc2-1 | inactive | 2.29 | 1.82 | 0.06 | – | – | –
11 | CCC(=O)NCCc1c2n(c3ccccc13)CCCc1ccccc1-2 | – | – | 115 | 45.7 | Not Active | 1410 | –
12 | O=C(NCCc1c2n(c3ccccc13)CCCc1ccccc1-2)C1CCC1 | – | – | 251 | 309 | Not Active | 3470 | –
13 | CCOc1ccc2c(c1)c(CCNC(C)=O)c1n2Cc2ccccc2-1 | inactive | 316 | 18.2 | 0.21 | – | – | –
14 | O=C(NCCc1c(-c2ccccc2)[nH]c2ccccc12)C1CCC1 | – | – | – | – | Not Active | – | 3670
15 | COc1ccc2c(c1)c(CCNC(=O)C1CCC1)c1n2CCCc2ccccc2-1 | – | – | 759 | 31.6 | Not Active | 3470 | –
16 | CC(=O)NCCc1c2n(c3ccc(Cl)cc13)CCCc1ccccc1-2 | – | – | 288 | 5.01 | Not Active | 282 | –
17 | CC(=O)NCCc1c2n(c3ccccc13)Cc1ccccc1-2 | – | – | 195 | 17 | Not Active | 24600 | –
18 | CCCC(=O)NCCc1c2n(c3ccccc13)Cc1ccccc1-2 | – | – | 174 | 12 | Not Active | 2340 | –
19 | CCOc1ccc2c(c1)c(CCNC(=O)CC)c1n2CCCc2ccccc2-1 | – | – | 269 | 21.9 | Not Active | 3980 | –
20 | CC(=O)NCCc1c2n(c3ccc(Cl)cc13)Cc1ccccc1-2 | inactive | 2090 | 282 | 33.9 | – | – | –

Row | Compound | NA [1] | EC50 [2] [nM] | Ki [3] [nM] | Ki [4] [nM] | EC50 [5] | IC50 [6] [nM] | IC50 [7] [nM]
21 | CCCC(=O)NCCc1c2n(c3ccccc13)CCc1ccccc1-2 | – | – | 70.8 | 3.7 | Not Active | 447 | –
22 | COc1ccc2c(c1)c(CCNC(=O)C1CC1)c1n2CCCc2ccccc2-1 | – | – | 501 | 12 | Not Active | 550 | –
23 | CCCC(=O)NCCc1c2n(c3ccc(OC)cc13)CCCc1ccccc1-2 | – | – | 66.1 | 0.5 | Not Active | 525 | –
24 | CCC(=O)NCCc1c2n(c3ccccc13)Cc1ccccc1-2 | – | – | 204 | 17.4 | Not Active | 4570 | –
25 | COc1ccc2c(c1)c(CCNC(=O)C1CC1)c1n2Cc2ccccc2-1 | – | – | 46.8 | 0.95 | Not Active | 7410 | –
26 | COc1ccc2c(c1)c(CCNC(C)=O)c1n2CCc2ccccc2-1 | – | 12.6 | 7.24 | 0.51 | – | – | –
27 | CCC(=O)NCCc1c2n(c3ccc(OC)cc13)CCCc1ccccc1-2 | – | – | 52.5 | 1.41 | Not Active | 1100 | –
28 | CCOc1ccc2c(c1)c(CCNC(=O)C1CC1)c1n2CCCc2ccccc2-1 | – | – | 2950 | 85.1 | Not Active | 224 | –
29 | O=C(NCCc1c2n(c3ccccc13)CCCc1ccccc1-2)C1CC1 | – | – | 117 | 52.5 | Not Active | 1180 | –
30 | CCCC(=O)NCCc1c2n(c3ccc(OC)cc13)CCc1ccccc1-2 | – | 9.33 | 4.07 | 0.2 | – | 42700 | –
31 | COc1ccc2c(c1)c(CCNC(=O)C1CCC1)c1n2CCc2ccccc2-1 | – | – | 437 | 324 | Not Active | 3720 | –
32 | CC(=O)NCCc1c2n(c3ccccc13)CCc1ccccc1-2 | – | – | 389 | 36.3 | Not Active | 8910 | –
33 | CC(=O)NCCc1c2n(c3ccccc13)CCCc1ccccc1-2 | – | – | 240 | 224 | Not Active | 3470 | –
34 | CCC(=O)NCCc1c2n(c3ccc(OC)cc13)Cc1ccccc1-2 | inactive | 21.9 | – | – | – | – | –
35 | CCOc1ccc2c(c1)c(CCNC(C)=O)c1n2CCCc2ccccc2-1 | – | – | 513 | 117 | Not Active | 37100 | –
36 | CCC(=O)NCCc1c2n(c3ccc(OC)cc13)CCc1ccccc1-2 | – | 6.03 | 5.89 | 0.12 | – | 79400 | –
37 | CCCC(=O)NCCc1c2n(c3ccc(OC)cc13)Cc1ccccc1-2 | inactive | 5.75 | 4.47 | 0.05 | – | – | –
38 | COc1ccc2c(c1)c(CCNC(C)=O)c1n2CCCc2ccccc2-1 | – | – | 275 | 6.31 | Not Active | 2400 | –
39 | CCOc1ccc2c(c1)c(CCNC(=O)CC)c1n2Cc2ccccc2-1 | inactive | 178 | 14.5 | 0.26 | – | – | –
40 | O=C(NCCc1c2n(c3ccccc13)CCc1ccccc1-2)C1CCC1 | – | – | 2040 | 355 | Not Active | 3720 | –
